In PMC4152390 (Neuropharmacology, 2014):

How the values were obtained:
SERT = SERT (Rattus norvegicus, UniProt P31652); assay: [3H]serotonin uptake inhibition in rat brain synaptosomes; assay type: biochemical; details: for IC50: read-out: [3H]Serotonin uptake, IC50 at SERT, rat brain synaptosomes (whole brain minus striatum and cerebellum), 5 nM [3H]serotonin, mean±SD, n=3
Summary of the method: (§1)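 Synaptosomes came from male Sprague-Dawley rats: striatum for DAT, and whole brain minus striatum and cerebellum for NET and SERT. Uptake ran in pH 7.4 Krebs-phosphate buffer (pargyline, BSA, ascorbate) with test compound, [3H]dopamine, [3H]norepinephrine or 5 nM [3H]serotonin, and unlabeled blockers of competing transporters. It was stopped by filtration and counted by scintillation.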

DAT, NET and SERT = details: ref Baumann et al., 2013b; cited from earlier work
NET = NET (Rattus norvegicus, UniProt Q63380); assay: [3H]norepinephrine uptake inhibition in rat brain synaptosomes; assay type: biochemical; details: read-out: [3H]Norepinephrine uptake, IC50 at NET; rat brain synaptosomes (whole brain minus striatum and cerebellum); 10 nM [3H]norepinephrine; mean±SD, n=3
Summary of the method: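 Rats killed by CO2; synaptosomes from whole brain minus striatum and cerebellum. Unlabeled blockers were added to prevent uptake by competing transporters. Tissue was added to Krebs-phosphate buffer (pH 7.4; 0.05 mM pargyline, 1 mg/mL BSA and ascorbic acid) containing test compound and [3H]norepinephrine. Rapid GF/B filtration, scintillation counting, % control uptake.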

DAT = DAT (Rattus norvegicus, UniProt P23977); assay: [3H]dopamine uptake inhibition in rat brain synaptosomes; assay type: biochemical; details: selectivity from uptake IC50 values at DAT and SERT
Summary of the method: as §1

ICR mice [1] = assay: Locomotor activity; assay type: in vivo, mouse; details: for Doses producing significant increases in beam breaks compared to saline for the duration of the session (all time points): i.p., 10-min bins of 60-min session
Summary of the method: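 Male ICR mice got a single i.p. dose of test compound or saline (sterile saline vehicle, 10 ml/kg), n=8 per dose and n=16 for saline. Each was placed at once into a clear open-field chamber (47×25.5×22 cm) for a 60-min blinded session. Beam breaks were counted per 10-min bin and analysed by mixed-model ANOVA (time within, dose between), with p<0.05.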

ICR mice [2] = assay: Locomotor activity with SCH23390 antagonist pretreatment; assay type: in vivo, mouse; details: SCH23390 0.03 mg/kg s.c., 60 min session
Summary of the method: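 In weeks 5 and 7, ICR mice got SCH23390 (0.03 mg/kg) or saline s.c. 30 min before an i.p. challenge with test compound or saline. Groups given the highest FOB dose were excluded, and the vehicle group was split between pretreatments. Total beam breaks were analysed by two-way ANOVA (dose × pretreatment).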

ICR mice [3] = assay: Functional observational battery; assay type: in vivo, mouse; details: i.p., 15 min post-injection, p<0.0033
Summary of the method: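 Male ICR mice (n=8 per group; a single saline group of n=16) got one i.p. dose of test compound in sterile saline (10 ml/kg). A modified EPA functional observational battery was scored 15 min post-injection by a blinded technician in weeks 2–3. Each measure was analysed by Kruskal–Wallis ANOVA by ranks, corrected for ties, with corrected alpha p<0.0033.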

Chain of DAT (P23977 whole entry): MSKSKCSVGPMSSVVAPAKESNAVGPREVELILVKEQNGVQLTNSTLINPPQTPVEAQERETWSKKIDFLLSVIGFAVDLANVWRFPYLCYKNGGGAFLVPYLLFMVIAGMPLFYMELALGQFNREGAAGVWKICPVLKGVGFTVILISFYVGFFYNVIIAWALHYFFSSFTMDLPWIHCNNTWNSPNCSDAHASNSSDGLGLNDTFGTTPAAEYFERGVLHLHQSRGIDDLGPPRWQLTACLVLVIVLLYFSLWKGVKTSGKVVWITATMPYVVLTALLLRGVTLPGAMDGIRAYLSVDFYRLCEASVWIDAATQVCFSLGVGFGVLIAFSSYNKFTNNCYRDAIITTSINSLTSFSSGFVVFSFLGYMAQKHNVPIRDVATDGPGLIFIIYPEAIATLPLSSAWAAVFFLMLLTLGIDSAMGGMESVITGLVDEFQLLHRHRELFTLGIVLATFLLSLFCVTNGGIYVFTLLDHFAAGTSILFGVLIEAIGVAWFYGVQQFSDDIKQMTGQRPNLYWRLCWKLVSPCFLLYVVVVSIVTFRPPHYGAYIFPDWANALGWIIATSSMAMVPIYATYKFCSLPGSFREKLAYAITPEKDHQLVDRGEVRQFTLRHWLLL
Chain of NET (Q63380 1-617): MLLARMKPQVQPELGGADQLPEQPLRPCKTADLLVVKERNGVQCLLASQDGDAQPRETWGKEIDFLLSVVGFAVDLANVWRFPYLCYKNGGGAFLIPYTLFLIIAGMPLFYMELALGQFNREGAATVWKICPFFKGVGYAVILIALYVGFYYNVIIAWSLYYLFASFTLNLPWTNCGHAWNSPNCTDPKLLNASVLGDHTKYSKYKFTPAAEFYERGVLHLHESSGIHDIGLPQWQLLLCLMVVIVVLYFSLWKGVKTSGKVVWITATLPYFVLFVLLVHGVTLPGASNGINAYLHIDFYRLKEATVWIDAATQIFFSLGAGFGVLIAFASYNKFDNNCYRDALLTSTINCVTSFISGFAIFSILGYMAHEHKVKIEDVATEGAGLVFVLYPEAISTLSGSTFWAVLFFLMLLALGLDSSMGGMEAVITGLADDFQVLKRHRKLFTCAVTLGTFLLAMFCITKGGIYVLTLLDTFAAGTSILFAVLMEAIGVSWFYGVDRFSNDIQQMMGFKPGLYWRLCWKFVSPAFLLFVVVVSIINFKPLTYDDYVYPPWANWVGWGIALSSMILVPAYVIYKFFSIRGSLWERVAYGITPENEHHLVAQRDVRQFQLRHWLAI
Chain of SERT (P31652 whole entry): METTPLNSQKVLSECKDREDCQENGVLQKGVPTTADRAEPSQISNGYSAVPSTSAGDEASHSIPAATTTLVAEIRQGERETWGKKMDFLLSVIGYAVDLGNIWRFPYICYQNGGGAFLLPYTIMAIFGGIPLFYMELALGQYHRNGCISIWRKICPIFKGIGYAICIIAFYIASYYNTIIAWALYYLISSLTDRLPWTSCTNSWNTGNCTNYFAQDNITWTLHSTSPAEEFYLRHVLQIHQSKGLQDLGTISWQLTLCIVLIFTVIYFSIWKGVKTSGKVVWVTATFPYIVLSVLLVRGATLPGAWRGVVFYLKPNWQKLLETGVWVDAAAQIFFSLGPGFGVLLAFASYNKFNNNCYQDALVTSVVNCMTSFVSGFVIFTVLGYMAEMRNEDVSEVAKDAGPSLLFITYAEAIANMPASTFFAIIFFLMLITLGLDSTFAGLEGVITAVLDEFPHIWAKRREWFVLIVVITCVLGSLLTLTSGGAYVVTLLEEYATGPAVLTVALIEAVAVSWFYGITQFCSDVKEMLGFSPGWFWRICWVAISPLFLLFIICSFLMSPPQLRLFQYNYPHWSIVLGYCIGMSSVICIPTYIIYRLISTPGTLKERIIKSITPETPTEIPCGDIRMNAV

SMILES	fold weaker at blocking uptake of serotonin than catecholamine uptake (SERT; SERT versus DAT and NET uptake IC50)	IC50 (SERT) [nM]	Activity in the release assay (DAT, NET and SERT)	IC50 (NET) [nM]	DAT/SERT ratio (DAT)	Doses producing significant increases in beam breaks compared to saline for the duration of the session (all time points) (ICR mice [1]) [mg/kg]	Effect of SCH23390 plus saline on activity compared to saline/saline group (ICR mice [2])	Time from session start with significantly increased beam breaks (ICR mice [1]; 3.0 mg/kg i.p., 60-min session) [min]	Grooming: direction of difference from saline and doses at which significant (ICR mice [3]) [mg/kg]	Time from session start with significantly increased beam breaks (ICR mice [1]; 10.0 mg/kg i.p., 60-min session) [min]	Postinjection interval with significantly increased beam breaks (ICR mice [1]; 1.0 mg/kg i.p., 60-min session) [min]
CCCC(C(=O)c1ccc2c(c1)OCO2)N1CCCC1 (centres unmarked) [MDPV, 3,4-methylenedioxypyrovalerone]	more than 100 fold	3300 ± 485	not active	25.9 ± 5.6	806	1.0 to 3.0					
CN1CCc2cc(Cl)c(O)cc2[C@@H](c2ccccc2)C1 [SCH23390]							did not significantly affect activity				
CCC(C(=O)c1ccccc1)N1CCCC1 (stereo not drawn) [α-PBP, α-pyrrolidinobutiophenone]		> 10000		91.5 ± 12.8	>159	10.0		40			
CC(C(=O)c1ccccc1)N1CCCC1 (stereo not drawn) [α-PPP, α-pyrrolidinopropiophenone]		> 10000		445 ± 39.2	>51	30.0			30	50	
CCCC(C(=O)c1ccccc1)N1CCCC1 (stereo not drawn) [α-PVP, α-pyrrolidinovalerophenone]		> 10000		14.2 ± 1.2	>781	3.0 to 10.0					20 to 50
